The target of assay [1] is T1, 5'-nucleotidase (Rattus norvegicus, UniProt P21588).
T1 sequence (P21588 whole entry): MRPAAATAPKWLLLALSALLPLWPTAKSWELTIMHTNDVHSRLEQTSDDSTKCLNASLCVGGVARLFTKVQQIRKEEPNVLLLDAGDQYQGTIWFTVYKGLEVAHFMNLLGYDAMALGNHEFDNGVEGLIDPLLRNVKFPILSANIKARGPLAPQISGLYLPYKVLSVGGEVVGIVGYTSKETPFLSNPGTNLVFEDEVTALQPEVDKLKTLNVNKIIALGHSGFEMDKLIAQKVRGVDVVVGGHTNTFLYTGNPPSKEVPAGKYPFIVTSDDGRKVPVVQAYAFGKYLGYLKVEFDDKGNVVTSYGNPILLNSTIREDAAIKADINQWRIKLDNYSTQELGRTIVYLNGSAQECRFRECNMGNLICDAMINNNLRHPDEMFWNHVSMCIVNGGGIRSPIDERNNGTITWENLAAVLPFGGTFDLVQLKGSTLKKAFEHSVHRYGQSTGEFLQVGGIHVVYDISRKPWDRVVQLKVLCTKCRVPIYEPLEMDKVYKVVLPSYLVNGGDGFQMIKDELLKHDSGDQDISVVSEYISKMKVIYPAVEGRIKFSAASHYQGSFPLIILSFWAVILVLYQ
The assay is described as follows: Inhibition of rat ecto-5'-nucleotidase expressed in Sf9 cells by capillary electrophoresis method. An outline of the steps:
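Rat eN, GST-fused, made in Sf9 cells and purified on GSH-agarose. 500 μM AMP in Hepes pH 7.4 with Mg2+/Ca2+, 37 °C for 15 min. Adenosine measured by capillary electrophoresis at 260 nm. Inhibitor at 6-8 concentrations spanning about 3 log units. […] Three experiments, each in duplicate.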

For assay [2], the target named is T2, Ectonucleoside triphosphate diphosphohydrolase 1 (Rattus norvegicus, UniProt P97687).
T2 sequence (P97687 whole entry): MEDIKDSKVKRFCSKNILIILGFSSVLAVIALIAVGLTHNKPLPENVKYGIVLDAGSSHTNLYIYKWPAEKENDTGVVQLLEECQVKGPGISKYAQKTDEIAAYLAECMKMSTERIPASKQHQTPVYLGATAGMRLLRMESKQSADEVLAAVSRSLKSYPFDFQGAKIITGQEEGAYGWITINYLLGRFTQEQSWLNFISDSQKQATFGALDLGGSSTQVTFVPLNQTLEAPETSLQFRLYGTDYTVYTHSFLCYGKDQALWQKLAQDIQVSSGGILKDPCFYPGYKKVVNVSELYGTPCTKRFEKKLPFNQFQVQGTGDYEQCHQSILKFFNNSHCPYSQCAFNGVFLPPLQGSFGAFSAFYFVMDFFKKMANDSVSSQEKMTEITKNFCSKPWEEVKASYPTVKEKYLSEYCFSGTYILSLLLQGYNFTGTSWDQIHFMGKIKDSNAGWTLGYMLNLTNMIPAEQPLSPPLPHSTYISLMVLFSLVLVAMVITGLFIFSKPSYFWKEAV
The experiment in a line: Inhibition of rat NTPdase1 by capillary electrophoresis method.

Assay [3] concerns the target T3, Ectonucleoside triphosphate diphosphohydrolase 2 (Rattus norvegicus, UniProt O35795).
T3 sequence (O35795 whole entry): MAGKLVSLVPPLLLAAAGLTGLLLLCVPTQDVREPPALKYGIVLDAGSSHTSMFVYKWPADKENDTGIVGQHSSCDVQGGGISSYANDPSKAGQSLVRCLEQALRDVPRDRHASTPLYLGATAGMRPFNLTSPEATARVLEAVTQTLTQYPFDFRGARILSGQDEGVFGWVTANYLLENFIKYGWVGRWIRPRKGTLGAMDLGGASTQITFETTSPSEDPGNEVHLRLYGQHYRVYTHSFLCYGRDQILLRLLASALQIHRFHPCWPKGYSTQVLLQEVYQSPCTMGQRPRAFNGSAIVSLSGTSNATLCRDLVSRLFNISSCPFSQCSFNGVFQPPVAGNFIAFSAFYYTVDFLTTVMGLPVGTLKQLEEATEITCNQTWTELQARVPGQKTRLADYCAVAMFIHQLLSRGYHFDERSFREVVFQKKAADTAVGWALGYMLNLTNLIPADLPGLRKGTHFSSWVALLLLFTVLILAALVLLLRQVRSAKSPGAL
The assay is described as follows: Inhibition of rat NTPdase2 by capillary electrophoresis method.

The target in assay [4] is T4, Nucleoside triphosphate diphosphohydrolase 3 (Rattus norvegicus, UniProt A6I415).
T4 sequence (A6I415 whole entry): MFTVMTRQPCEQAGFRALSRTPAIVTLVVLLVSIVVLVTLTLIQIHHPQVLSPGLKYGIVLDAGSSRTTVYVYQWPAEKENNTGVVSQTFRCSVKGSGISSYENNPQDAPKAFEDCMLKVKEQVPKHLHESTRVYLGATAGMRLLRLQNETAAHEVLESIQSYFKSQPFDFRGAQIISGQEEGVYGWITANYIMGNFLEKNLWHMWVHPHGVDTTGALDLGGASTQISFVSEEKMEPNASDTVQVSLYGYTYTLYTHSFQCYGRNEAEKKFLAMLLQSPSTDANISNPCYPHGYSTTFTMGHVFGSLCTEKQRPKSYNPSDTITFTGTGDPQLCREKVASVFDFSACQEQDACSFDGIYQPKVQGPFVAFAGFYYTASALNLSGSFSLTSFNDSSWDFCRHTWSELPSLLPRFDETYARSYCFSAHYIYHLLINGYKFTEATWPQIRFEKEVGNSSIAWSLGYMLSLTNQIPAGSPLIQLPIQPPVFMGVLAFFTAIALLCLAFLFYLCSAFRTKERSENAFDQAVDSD
The assay is described as follows: Inhibition of rat NTPdase3 by capillary electrophoresis method.

Assay [5] deals with P2Y purinoceptor 2 (Homo sapiens, UniProt P41231). The experiment in a line: Antagonist activity at human P2Y2 receptor expressed in astrocytoma cells assessed as inhibition of intracellular calcium mobilization. The assay is classed as functional, cell-based. An outline of the steps:
(§1)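 Astrocytoma cells stably expressing the receptor, loaded with Fura-2 AM. Cells preincubated with test agent for at least 20 min, then challenged with 1 μM UTP (P2Y2), 3 μM UTP (P2Y4) or 3 μM UDP (P2Y6). Ca2+ fluorescence read at ex 320/em 520 nm. Full curves (7-8 concentrations over 3 log units) run when inhibition exceeded 40% at 10 μM. Three experiments, each in triplicate.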
On the technique in general: Calcium flux is commonly read through the fluorescence of an indicator in the cells.

Assay [6] has as its target P2Y purinoceptor 4 (Homo sapiens, UniProt P51582). The experiment in a line: Antagonist activity at human P2Y4 receptor expressed in astrocytoma cells assessed as inhibition of intracellular calcium mobilization. The assay is classed as functional, cell-based. An outline of the steps:
as §1

For assay [7], the target named is P2Y purinoceptor 6 (Rattus norvegicus, UniProt Q63371). The assay is described as follows: Antagonist activity at rat P2Y6 receptor expressed in astrocytoma cells assessed as inhibition of intracellular calcium mobilization. The assay is classed as functional, cell-based. An outline of the steps:
as §1

In assay [8] the target is T5, Ectonucleoside triphosphate diphosphohydrolase 1 (Homo sapiens, UniProt P49961).
T5 sequence (P49961 whole entry): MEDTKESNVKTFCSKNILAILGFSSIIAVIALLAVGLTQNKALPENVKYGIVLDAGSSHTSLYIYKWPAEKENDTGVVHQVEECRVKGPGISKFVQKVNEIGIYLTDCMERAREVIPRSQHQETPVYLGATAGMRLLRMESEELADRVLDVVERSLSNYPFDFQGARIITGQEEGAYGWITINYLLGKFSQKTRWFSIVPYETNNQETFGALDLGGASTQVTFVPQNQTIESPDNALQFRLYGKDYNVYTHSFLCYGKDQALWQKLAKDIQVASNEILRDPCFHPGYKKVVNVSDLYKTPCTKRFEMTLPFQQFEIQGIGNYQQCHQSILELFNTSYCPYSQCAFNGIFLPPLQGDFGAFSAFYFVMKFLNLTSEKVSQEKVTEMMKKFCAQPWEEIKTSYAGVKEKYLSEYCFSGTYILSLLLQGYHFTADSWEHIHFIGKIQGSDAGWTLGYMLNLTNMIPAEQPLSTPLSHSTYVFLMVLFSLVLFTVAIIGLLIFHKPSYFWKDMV
The experiment in a line: Inhibition of human NTPdase1 by capillary electrophoresis method. An outline of the steps:
(§2)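 Membrane preparations containing human NTPDase1, 2 or 3. Inhibitor added in water or 1% DMSO. Incubated 10 min at 37 °C, stopped at 99 °C for 5 min. Diluted with 20 μM UMP as internal standard, then analysed by capillary electrophoresis. Triplicates in two experiments.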

The target of assay [9] is T6, Ectonucleoside triphosphate diphosphohydrolase 2 (Homo sapiens, UniProt Q9Y5L3).
T6 sequence (Q9Y5L3 whole entry): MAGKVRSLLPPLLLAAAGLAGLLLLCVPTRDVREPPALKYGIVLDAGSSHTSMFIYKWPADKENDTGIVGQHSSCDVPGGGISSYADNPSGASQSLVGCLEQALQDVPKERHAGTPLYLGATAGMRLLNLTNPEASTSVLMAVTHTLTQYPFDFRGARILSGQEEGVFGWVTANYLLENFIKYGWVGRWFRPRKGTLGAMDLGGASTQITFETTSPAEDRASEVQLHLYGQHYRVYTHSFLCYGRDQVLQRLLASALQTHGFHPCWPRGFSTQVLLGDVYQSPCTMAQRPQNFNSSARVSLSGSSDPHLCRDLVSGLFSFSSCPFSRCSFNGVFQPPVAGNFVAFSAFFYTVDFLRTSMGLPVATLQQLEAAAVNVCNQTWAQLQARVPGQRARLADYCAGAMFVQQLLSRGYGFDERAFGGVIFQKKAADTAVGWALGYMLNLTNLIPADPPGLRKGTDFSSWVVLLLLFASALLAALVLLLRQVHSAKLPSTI
The experiment in a line: Inhibition of human NTPdase2 by capillary electrophoresis method. An outline of the steps:
as §2

The target of assay [10] is T7, 5'-nucleotidase (Rattus norvegicus) (UniProt P21588).
T7 sequence (whole entry): T1 sequence (P21588 whole entry)
The assay is described as follows: Inhibition of rat ecto-5'-nucleotidase expressed in Sf9 cells by competitive Michaelis-Menten plot. An outline of the steps: (§3)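 Purified recombinant rat eN from Sf9 cells. Reaction rates measured across a range of AMP concentrations, with inhibitor absent or at 0.2, 1 or 5 μM. Adenosine formed was quantified by capillary electrophoresis at 260 nm. Km and Vmax were compared on Michaelis-Menten and Lineweaver-Burk plots to assign the inhibition mode.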

Assay [11] has as its target T7, 5'-nucleotidase (Rattus norvegicus). The experiment in a line: Inhibition of rat ecto-5'-nucleotidase expressed in Sf9 cells by competitive Lineweaver-Burke plot. An outline of the steps:
as §3

In assay [12] the target is T8, Ectonucleoside triphosphate diphosphohydrolase 3 (Homo sapiens, UniProt O75355).
T8 sequence (O75355 whole entry): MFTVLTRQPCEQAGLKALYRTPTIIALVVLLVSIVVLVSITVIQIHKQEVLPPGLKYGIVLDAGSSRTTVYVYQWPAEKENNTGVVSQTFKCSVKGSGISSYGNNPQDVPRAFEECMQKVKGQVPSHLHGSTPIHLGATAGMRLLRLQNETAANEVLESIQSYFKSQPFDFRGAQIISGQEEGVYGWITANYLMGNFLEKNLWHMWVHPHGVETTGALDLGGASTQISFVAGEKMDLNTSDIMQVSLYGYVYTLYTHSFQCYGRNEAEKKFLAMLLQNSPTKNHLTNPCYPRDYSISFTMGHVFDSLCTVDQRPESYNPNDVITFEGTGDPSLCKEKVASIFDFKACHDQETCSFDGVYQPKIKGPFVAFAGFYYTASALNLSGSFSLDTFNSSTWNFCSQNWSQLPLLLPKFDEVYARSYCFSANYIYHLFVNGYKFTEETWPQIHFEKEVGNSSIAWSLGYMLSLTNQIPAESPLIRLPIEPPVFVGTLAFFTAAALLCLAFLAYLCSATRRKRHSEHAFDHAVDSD
The assay is described as follows: Inhibition of human NTPdase3 by capillary electrophoresis method. An outline of the steps: as §2

Assay [13] can be described thus: Selectivity ratio of Ki for rat ecto-5'-nucleotidase to Ki for human NTPdase1.

The source made the active and inactive calls. The calls are words filed in the database; no cut-off is given here. A value given as a limit tells only on which side of the number the result lay.

P2Y purinoceptor 6, sequence (Q63371 whole entry): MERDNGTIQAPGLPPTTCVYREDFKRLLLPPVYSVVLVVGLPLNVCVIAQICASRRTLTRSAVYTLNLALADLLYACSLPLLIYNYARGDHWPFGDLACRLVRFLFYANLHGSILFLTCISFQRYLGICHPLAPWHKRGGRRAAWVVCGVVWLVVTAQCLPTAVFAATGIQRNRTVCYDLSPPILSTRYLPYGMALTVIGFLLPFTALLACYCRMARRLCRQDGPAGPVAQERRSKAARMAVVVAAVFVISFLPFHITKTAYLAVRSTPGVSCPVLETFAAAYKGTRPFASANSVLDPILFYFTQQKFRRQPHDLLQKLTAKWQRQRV
P2Y purinoceptor 2, sequence (P41231 whole entry): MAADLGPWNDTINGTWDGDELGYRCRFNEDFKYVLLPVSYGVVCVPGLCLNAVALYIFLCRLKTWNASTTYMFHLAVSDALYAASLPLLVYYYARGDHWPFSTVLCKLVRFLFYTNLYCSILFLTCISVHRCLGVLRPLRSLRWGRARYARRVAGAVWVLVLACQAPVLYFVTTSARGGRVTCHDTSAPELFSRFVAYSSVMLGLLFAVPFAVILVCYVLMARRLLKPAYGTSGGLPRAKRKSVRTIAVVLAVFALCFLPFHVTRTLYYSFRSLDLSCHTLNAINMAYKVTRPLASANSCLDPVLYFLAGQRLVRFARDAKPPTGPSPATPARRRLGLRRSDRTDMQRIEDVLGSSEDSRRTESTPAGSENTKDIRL
P2Y purinoceptor 4, sequence (P51582 whole entry): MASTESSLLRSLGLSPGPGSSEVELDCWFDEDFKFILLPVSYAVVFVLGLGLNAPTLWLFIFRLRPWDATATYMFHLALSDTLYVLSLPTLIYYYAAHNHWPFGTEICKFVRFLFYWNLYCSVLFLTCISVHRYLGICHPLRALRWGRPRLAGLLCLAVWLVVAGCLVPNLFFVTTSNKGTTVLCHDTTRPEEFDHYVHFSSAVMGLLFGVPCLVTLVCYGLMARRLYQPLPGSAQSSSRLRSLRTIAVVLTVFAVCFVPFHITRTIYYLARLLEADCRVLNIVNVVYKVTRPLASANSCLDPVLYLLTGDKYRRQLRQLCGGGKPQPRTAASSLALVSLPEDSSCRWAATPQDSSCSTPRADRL

Turning to `Nc1c(S(=O)(=O)O)cc(Nc2ccccc2)c2c1C(=O)c1ccccc1C2=O` [ACID BLUE 25], the Ki in assay [1] was determined as 15.2 µM; in assay [2], 49.1 µM; in assay [3], 35.8 µM; in assay [4] it was 14.3 µM. The values for the IC50 in assay [5], in assay [6] and in [7] were 11 µM, 25.8 µM and over 10 µM, respectively.

`Nc1c(S(=O)(=O)O)cc(Nc2ccc(O)cc2)c2c1C(=O)c1ccccc1C2=O`: the Ki in assay [1] was 0.62 µM; in [8] it was 10.7 µM; in assay [9] it was over 200 µM. Moreover, the IC50 in assay [5] was 4.63 µM; in assay [6], 2.37 µM; in [7] it was 5.3 µM.

Turning to `Nc1c(S(=O)(=O)O)cc(Nc2cccc3ccccc23)c2c1C(=O)c1ccccc1C2=O`, the Ki in [1] was 0.53 µM; in assay [2], over 150 µM; in assay [3], over 400 µM; in [4], 1.5 µM. In addition, the inhibition entry in assay [10] and in [11] was “Active” throughout. Moreover, the IC50 in assay [7] turned out to be 30 µM.

For `Nc1c(S(=O)(=O)O)cc(Nc2ccc3cc4ccccc4cc3c2)c2c1C(=O)c1ccccc1C2=O`, the Ki is 0.15 µM in assay [1], 2.59 µM in assay [8], over 200 µM in assay [9] and over 60 µM in assay [12]. Further, the IC50 was 10 µM in [5], over 10 µM in [6] and over 10 µM in [7]. The Ratio Ki in assay [13] was determined as 17.

Regarding `Nc1c(S(=O)(=O)O)cc(Nc2ccc(F)cc2C(=O)O)c2c1C(=O)c1ccccc1C2=O`, the Ki in assay [1] was 0.26 µM; in assay [8], over 40 µM; in assay [9], over 200 µM; in [12] it was over 60 µM. Besides, the figures for the half-maximal inhibitory concentration (IC50) in assay [5], in [6] and in assay [7] were 29.9 µM, over 10 µM and 10 µM, respectively. In addition, the Ratio Ki in [13] is over 150.

As a reminder, the Ki is a measure of affinity in units of concentration, obtained from inhibition or displacement. Lower therefore signals a stronger hold on the target. Usually IC50 stands for the concentration that inhibits the measured activity by half.

Source of the values: ChEMBL document CHEMBL1157570, “Development of potent and selective inhibitors of ecto-5'-nucleotidase based on an anthraquinone scaffold” (J Med Chem, 2010).
